High-throughput results from PubChem.
SENP1 FRET inh – SENP1 (human) catalytic domain inhibition. Q9P0U3. recombinant SENP1 catalytic domain, CyPet-SUMO1-YPet FRET cleavage. inhibition, % at 10 µM. 0.21% of 360,000 active;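 active = inhibition at least 30% at 10 µM, raw YFP signal under a set limit, fluorescence ratio 0.5 to 1.5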;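 also: 0% = enzyme with DMSO and 100% = no enzyme wells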
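Test system: human SENP1 catalytic domain; medium: Tris pH 8 buffer plus EDTA, NaCl, BME, BSA, NP40, catalase; incubation: 50 min reaction at room temperature; technique: FRET, CFP and YFP emission; controls: no-enzyme low control and enzyme-plus-DMSO high control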
HDAC3 inhib – blocks human histone deacetylase 3; recombinant HDAC3, fluorogenic peptide/trypsin coupled, fluorescence; O15379; 0.15% of 320,000 active; inhibition, % at 8.3 µM; in the data active = inhibition above about 26%, passing the limit was not always enough; inconclusive = no clear call, values can overlap the other calls
Fh CTSL1 inh – blocks F. hepatica cathepsin L1 in PFM18AAP counter-screen. recombinant F. hepatica cathepsin L1, Z-Leu-Arg-MCA fluorescence. inhibition, % at 5.96 µM. 0.49% of 300,000 active;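 active = inhibition above the mean of all tested compounds plus 3 SD, set per screening campaign, cut at about 17% in these data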;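 also: 0% = plate median of test compound wells and 100% = 1 µM Z-Phe-Ala-diazomethylketone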
PfM18AAP inh – PfM18AAP enzyme inhibition; recombinant PfM18AAP, H-Glu-NHMec fluorogenic cleavage; inhibition, % at 7.35 µM; 1.2% of 290,000 active;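 active = inhibition above the campaign mean inhibition over all tested compounds plus 3 SD, cut at about 28% in these data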;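 also: 0% = plate median of test compound wells and 100% = 2 mM ZnCl2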
GAA850 FXN act – activators of GAA850 frataxin (FXN) promoter. HEK293 lucGAA850 FXN promoter luciferase reporter, 24 h; percent of 10 µM SAHA response. activation, % at 6 µM. 0.56% of 360,000 active;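 active = activation above the average of all compounds screened plus 3 SD, cutoff fixed separately per campaign, cut at about 7.5% in these data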;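 also: 0% = DMSO wells and 100% = 10 µM SAHA wells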
AHR activator – activates the human aryl hydrocarbon receptor; P35869; AHR-responsive luciferase reporter cells, luminescence; activation, % at 5 µM; 2.5% of 320,000 active; in the data active = activation above about 47%;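 also: 0% = vehicle wells and 100% = reference agonist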
Starred values were filed as active, the others as inactive; ? = inconclusive; . = no result shown. In the library only some 4.2% were active in any assay of this set; here they are far more common.

SMILES | SENP1 FRET inh | HDAC3 inhib | Fh CTSL1 inh | PfM18AAP inh | GAA850 FXN act | AHR activator
COc1ccccc1NS(=O)(=O)c1cc([N+](=O)[O-])ccc1N/N=C/c1c(C)[nH]c2ccccc12 | -0.1 | -5.3 | 2.1 | 7.5 | -1.7 | 15.0
COc1ccc(CC(=O)OCC(=O)NC2CCCC(C)C2C)cc1OC (centres undefined) | 1.2 | -3.6 | . | . | 0.3 | 0.2
CCn1c2ccccc2c2cc(NC(=O)CSc3nnc(-c4ccc(OC)cc4)n3N)ccc21 | 2.4 | -0.7 | 1.1 | 10.3 | -0.6 | 48.5*
O=C(CCSc1ccc(Cl)cc1)c1ccco1 | -0.1 | -1.2 | 19.9* | -9.1 | -0.6 | 2.2
O=C(Nc1ccc(F)cc1)c1cccc2ccccc12 | 0.5 | 10.3 | -1.0 | 7.3 | 2.8 | 57.5*
Cc1ccc(C(=O)N/C(=C\c2ccccc2)C(=O)NCCN2CCOCC2)cc1 | 2.5 | 9.6 | -2.2 | 0.3 | 1.4 | -2.8
Cc1ccccc1-c1cc2nc(-c3ccc([N+](=O)[O-])cc3)cc(=O)n2[nH]1 | 5.1 | -0.4 | 1.4 | -2.1 | 2.5 | 1.3
COCC(=O)Nc1c(C(=O)Nc2cccc(OC)c2)oc2ccccc12 | 1.6 | 2.1 | 0.6 | -3.9 | 3.6 | 70.1*
COc1ccc(OC)c(/C=N/NC(=O)c2cc3c(OC)c(OC)ccc3[nH]2)c1 | 1.6 | 8.5 | 3.8 | -2.2 | -3.6 | 79.0*
C[C@H](CO)N1C[C@H](C)[C@@H](CN(C)C(=O)Nc2ccc(C(F)(F)F)cc2)Oc2ccc(NC(=O)Nc3ccc(C(F)(F)F)cc3)cc2C1=O | -1.9 | 35.3* | . | . | 1.8 | 1.1
COc1ccc(-c2cc(C(=O)Nc3cc(S(N)(=O)=O)ccc3C)c3ccccc3n2)cc1OC | -6.6 | -22.7 | 22.0* | . | 0.8 | 32.4
COc1cccc(NC(=O)CN(C)C(C)C(=O)N2CCCC2)c1 (centres undefined) | 2.3 | -0.1 | . | . | -0.2 | -0.9
CCOC(=O)[C@]12CCC=C1N(Cc1cccc3ccccc13)C(=O)[C@H](CC(=O)NCCCCc1ccccc1)C2 | 0.8 | . | . | . | . | .
O=C(CSc1ccc(Cl)cc1)c1ccco1 | 0.5 | 5.4 | 6.4 | 7.9 | 1.8 | -2.1
O=C(CSc1nc2ccccc2s1)NCCOc1ccc(Cl)cc1 | -1.3 | -0.1 | -3.3 | -3.1 | -3.0 | 48.1*
COc1ccc(OC)c(C=NN=Cc2cc(OC)ccc2OC)c1 | 1.5 | . | . | . | 0.3 | .
COc1ccc(/C=C/C(=O)Nc2ccc(N3CCOCC3)cc2)cc1 | 4.1 | -2.8 | 0.7 | 5.7 | 3.5 | -1.2
Cc1nc(Cl)cc(N/N=C/c2ccc(O)cc2O)n1 | 14.8 | 8.1 | 2.5 | 31.1* | 3.7 | 0.8
CCOc1ccc2nc(N/C(N)=N/C(=S)Nc3ccc(OC)cc3)nc(C)c2c1 | -1.7 | 3.8 | 0.8 | -5.6 | -0.9 | 63.5*
c1ccc(-c2cc3ccccc3[nH]2)cc1 | 4.6 | -22.3 | 4.8 | 15.2 | 1.2 | 50.3*
C=C(C)COc1ccc(-c2nc(N)ncc2Oc2ccccc2OC)c(O)c1 | 1.7 | 29.8* | 0.1 | 5.3 | 6.4 | 29.7
Clc1ccccc1-c1ncnc2ccc(Br)cc12 | 0.9 | 0.5 | -1.0 | 0.0 | 2.1 | 1.5
O=C(Nc1ccc(C(F)(F)F)cc1)c1ccccc1 | 1.7 | -5.1 | . | . | 1.3 | 53.3*
CCOC(=O)C1=C(C)C(c2ccc(OC)cc2)NC(=O)N1 (centres undefined) | 1.8 | -6.4 | 3.5 | 0.8 | -1.3 | 2.8
O=C(c1cccc(Br)c1)N1CCN(c2ccc(N3CCOCC3)nn2)CC1 | -14.5 | 0.0 | 18.3* | . | -1.4 | 0.3
SMILES | SENP1 FRET inh | HDAC3 inhib | Fh CTSL1 inh | PfM18AAP inh | GAA850 FXN act | AHR activator
c1ccc2c(Nc3nc(N4CCOCC4)c4ccccc4n3)cccc2c1 | -10.9 | -1.3 | 3.9 | -7.1 | 1.1 | 71.1*
COc1cc(/C=C(\C#N)c2nc3ccccc3[nH]2)cc(OC)c1O | -25.6 | 5.0 | 4.6 | 9.2 | 0.5 | 15.5
O=C1CN(C(=O)c2ccc(Br)o2)C(c2ccccc2)c2cc(Br)ccc2N1 (centres undefined) | 2.4 | 7.0 | -0.1 | 5.5 | 0.3 | 70.5*
O=C(Cc1cccs1)NCc1cc(Cl)cc(Cl)c1 | 0.4 | -8.5 | -8.2 | -0.5 | 2.6 | 4.5
N=NC(=O)c1ccccc1Nc1c(O)[nH]c2ccccc12 | 12.4 | . | . | . | 2.6 | .
COc1ccc(N=C(NN)c2ccc3ccccc3n2)cc1 | -2.6 | -6.5 | 0.5 | 27.4 | -9.1 | 70.7*
Cn1ccnc1SCC(=O)c1c[nH]c2ccccc12 | -3.0 | -7.1 | -0.7 | 2.7 | 5.8 | 69.9*
Cc1cccc(C(=O)O/N=C(\N)c2ccc(Cl)cc2)c1 | 3.3 | 0.5 | 0.9 | -0.3 | 4.5 | 55.2*
